From PMC4402254 (ACS chemical biology, 2015)

Columns and labels:
53BP1 D1521A mutant = 53BP1 D1521A mutant (Homo sapiens, UniProt Q12888, D1521A); experiment: ITC with active site mutant; type: binding; conditions: Kme pocket mutant, listed as UNC2170
[1] = molecular target: GFP fusion protein containing the 53BP1 tudor domains (Homo sapiens, UniProt Q12888); experiment: Fluorescence recovery after photobleaching; type: cell-based; conditions: FRAP before or after ionizing radiation (10 Gy)
Caco-2 cell = experiment: Bi-directional Caco-2 cell permeability assay; type: in vitro ADME
endogenous 53BP1 = endogenous 53BP1 (Homo sapiens, UniProt Q12888); experiment: Chromatin release assay in HEK293 cell lysates; type: biochemical; conditions: 2 hours at room temperature
How it was run: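 HEK293 cells were lysed in EBC-1 (Tris pH 7.5, 100 mM NaCl, 0.5% NP-40, 1 mM EDTA). Washed nuclei were held 30 min in EBC-2 (Tris pH 7.5, 300 mM NaCl, 5 mM CaCl2), and the insoluble chromatin was pelleted and resuspended in EBC-2. Chromatin was exposed to test compound 2 h at RT. The supernatant (soluble) and the sonicated pellet (chromatin-bound) were western blotted for 53BP1, with histone H3 as loading control.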

[2] = CellTiter-Glo luminescent cell-viability assay; type: cell-based
tudor domain of 53BP1 = tudor domain of 53BP1 (Homo sapiens, UniProt Q12888); experiment: 1H-15N HSQC NMR of 53BP1 tudor domain; type: binding; conditions: 10-fold molar excess of ligand
U2OS cells = experiment: 53BP1 and γH2AX foci formation after ionizing radiation; type: cell-based
53BP1 = 53BP1 (Homo sapiens, UniProt Q12888); experiment: AlphaScreen Kme reader panel: 53BP1; type: binding
How it was run: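 Compound serially diluted 3-fold over 10 points in DMSO, top final 100 µM, and preincubated 30 min at RT with His-tagged reader protein–peptide mix in 20 mM Tris pH 8.0, 25 mM NaCl, 2 mM DTT, 0.05% Tween-20. Streptavidin donor/nickel-chelate acceptor bead mix (45 µg/mL) then added for 30 min, dark, RT, and AlphaScreen signal read. The same format was used across the Kme reader panel. IC50 is the mean of ≥3 values ± SD.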

Naive IgM+ B cells = experiment: Class switch recombination; type: cell-based, mouse; conditions: 300 µM
[3] = molecular target: 53BP1 tandem tudor domain (Homo sapiens, UniProt Q12888); experiment: Isothermal titration calorimetry; type: binding; conditions: ITC
53BP1 tandem tudor domain, sequence (Q12888 1484-1603 limits assumed): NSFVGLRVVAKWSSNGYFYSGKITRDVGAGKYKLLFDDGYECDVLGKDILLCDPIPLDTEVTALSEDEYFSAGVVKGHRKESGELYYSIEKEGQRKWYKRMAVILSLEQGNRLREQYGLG

53BP1, sequence (Q12888 1484-1603 limits assumed): as above
53BP1 D1521A mutant, sequence (Q12888 1484-1603 D1521A limits assumed): as the sequence (Q12888 1484-1603 limits assumed) above, with D38A counted along it
tudor domain of 53BP1, sequence (Q12888 1484-1603 limits assumed): as the sequence (Q12888 1484-1603 limits assumed) above
GFP fusion protein containing the 53BP1 tudor domains, sequence (Q12888 1484-1603 limits assumed): as above
endogenous 53BP1, sequence (Q12888 whole entry): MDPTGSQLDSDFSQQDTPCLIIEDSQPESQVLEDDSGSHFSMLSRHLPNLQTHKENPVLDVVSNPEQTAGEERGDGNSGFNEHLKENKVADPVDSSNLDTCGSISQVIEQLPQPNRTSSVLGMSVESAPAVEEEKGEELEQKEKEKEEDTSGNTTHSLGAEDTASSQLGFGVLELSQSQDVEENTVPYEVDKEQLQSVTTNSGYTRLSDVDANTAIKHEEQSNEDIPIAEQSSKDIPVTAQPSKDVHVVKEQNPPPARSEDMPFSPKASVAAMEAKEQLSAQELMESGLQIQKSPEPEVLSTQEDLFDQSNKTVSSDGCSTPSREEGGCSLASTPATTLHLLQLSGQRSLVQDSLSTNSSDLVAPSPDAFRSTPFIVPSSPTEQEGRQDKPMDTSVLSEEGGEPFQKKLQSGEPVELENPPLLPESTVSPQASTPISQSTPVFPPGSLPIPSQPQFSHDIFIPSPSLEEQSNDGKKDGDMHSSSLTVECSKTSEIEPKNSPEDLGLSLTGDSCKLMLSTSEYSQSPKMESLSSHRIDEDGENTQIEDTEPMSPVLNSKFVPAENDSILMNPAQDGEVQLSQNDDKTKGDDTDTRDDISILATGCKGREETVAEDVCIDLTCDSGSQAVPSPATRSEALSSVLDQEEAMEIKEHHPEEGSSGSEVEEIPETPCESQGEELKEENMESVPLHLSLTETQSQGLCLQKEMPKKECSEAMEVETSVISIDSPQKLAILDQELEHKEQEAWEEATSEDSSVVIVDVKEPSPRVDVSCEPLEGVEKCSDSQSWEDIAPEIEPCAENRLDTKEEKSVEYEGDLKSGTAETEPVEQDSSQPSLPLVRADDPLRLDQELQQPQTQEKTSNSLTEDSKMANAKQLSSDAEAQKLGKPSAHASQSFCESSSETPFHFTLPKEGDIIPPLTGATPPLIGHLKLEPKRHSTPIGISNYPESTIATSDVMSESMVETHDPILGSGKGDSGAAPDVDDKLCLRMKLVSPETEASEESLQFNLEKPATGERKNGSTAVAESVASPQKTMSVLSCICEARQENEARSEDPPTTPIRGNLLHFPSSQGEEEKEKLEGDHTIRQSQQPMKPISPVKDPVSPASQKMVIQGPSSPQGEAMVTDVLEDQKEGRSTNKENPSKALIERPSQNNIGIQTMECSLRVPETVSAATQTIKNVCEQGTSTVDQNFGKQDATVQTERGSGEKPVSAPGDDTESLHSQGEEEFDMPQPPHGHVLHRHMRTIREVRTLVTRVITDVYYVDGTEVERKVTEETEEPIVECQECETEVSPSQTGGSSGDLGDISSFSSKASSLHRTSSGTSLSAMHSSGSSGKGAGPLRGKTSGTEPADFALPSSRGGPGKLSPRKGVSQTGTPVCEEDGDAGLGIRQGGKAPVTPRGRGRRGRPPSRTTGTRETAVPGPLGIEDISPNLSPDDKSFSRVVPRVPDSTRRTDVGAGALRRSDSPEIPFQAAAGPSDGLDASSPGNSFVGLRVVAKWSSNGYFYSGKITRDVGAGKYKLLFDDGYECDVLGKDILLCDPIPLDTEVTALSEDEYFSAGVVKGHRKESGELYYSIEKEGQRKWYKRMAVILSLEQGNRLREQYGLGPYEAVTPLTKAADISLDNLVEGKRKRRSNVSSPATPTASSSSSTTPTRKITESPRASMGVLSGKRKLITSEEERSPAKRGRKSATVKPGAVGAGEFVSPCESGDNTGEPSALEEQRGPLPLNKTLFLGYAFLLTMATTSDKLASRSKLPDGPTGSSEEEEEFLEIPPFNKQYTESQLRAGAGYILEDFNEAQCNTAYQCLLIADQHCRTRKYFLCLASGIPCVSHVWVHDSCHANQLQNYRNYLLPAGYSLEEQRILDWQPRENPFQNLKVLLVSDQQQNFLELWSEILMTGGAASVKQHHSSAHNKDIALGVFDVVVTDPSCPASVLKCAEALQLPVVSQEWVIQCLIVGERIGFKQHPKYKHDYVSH

Question: For `CC(C)(C)NCCCNC(=O)c1cccc(Br)c1` [Compound 1], which “binding to 53BP1 D1521A mutant” value (53BP1 D1521A mutant) is on record?
Answer: Its value is “abrogated”.

Question: What about the “apparent residence time of GFP-53BP1 tudor fusion protein” value [1] of the same molecule?
Answer: Its value is “did not affect”.

Question: And the cell permeability (Caco-2 cell)?
Answer: Its cell permeability is “highly cell permeant”.

Question: And the “lowest concentration at which partial release of 53BP1 was detected” value (endogenous 53BP1)?
Answer: The value was 10 µM.

Question: What about the “concentration at which cell toxicity begins to take effect” value [2] of the same molecule?
Answer: Its value is greater than 10000 µM.

Question: And the “changes in chemical shifts of 53BP1 tudor domain” value (tudor domain of 53BP1)?
Answer: Its value is “Extensive changes in chemical shifts were observed”.

Question: And the γH2AX foci (U2OS cells; after compound treatment)?
Answer: Its γH2AX foci is “no changes were observed”.

Question: And the “extent of endogenous 53BP1 foci formed following irradiation” value (U2OS cells; pretreatment 1 hour, 100 – 300 µM, 5 Gy)?
Answer: Its value is “did not significantly decrease”.

Question: What about the ligand efficiency (53BP1) of the same molecule?
Answer: The ligand efficiency was 0.35.

Question: What about the lipophilic ligand efficiency (53BP1) of the same molecule?
Answer: Its lipophilic ligand efficiency is 1.5.

Question: What about the “selectivity for 53BP1 as compared to other Kme binding proteins tested” value (53BP1; versus nine other Kme reader proteins, AlphaScreen) of the same molecule?
Answer: The value was “at least 17 fold”.

Question: What about the “cell viability of B cells undergoing CSR” value (Naive IgM+ B cells) of the same molecule?
Answer: Its value is “reduction in cell viability”.

Question: Which “Kd against the 53BP1 tandem tudor domain” value [3] does the source give for `CN(CCCNC(=O)c1cccc(Br)c1)C(C)(C)C` [Compound 4] here?
Answer: Its value is “no measurable affinity”.
